Source: PubChem BioAssay
A selection: hits, their analogues and other compounds. The true share with any hit is near 4.1%.
SMARCA2 act: increases SMARCA2 function in MMTV reporter cells | activation, % at 9.1 µM | MG213 cells, MMTV-luciferase reporter, dexamethasone, overnight | hit rate 1% among 370,000; in the data active = activation above about 7.8%
MPTP inh: blocks calcium-induced mitochondrial swelling. AID 602449. isolated mouse mitochondria, Ca2+ swelling absorbance, 30 min. hit rate 1.4% among 360,000. inhibition, % at 10 µM;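 active = inhibition of 50% or more, scaled per plate between neutral and stimulator controls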
MC4R antagonist: antagonists of human melanocortin 4 receptor (MC4R); P32245; MC4R-expressing cells, MTII-stimulated cAMP, LANCE TR-FRET; inhibition, % at 6.5 µM; hit rate 0.48% among 360,000; AID 540295;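 active = inhibition above its plate's cutoff, the mean of tested wells on that plate plus 3 SD, cut at about 29% in these data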
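Material: human MC4R-expressing U2OS cells. Probe or stimulus: Melanotan II challenge. Dosing: 6.5 µM single dose. Times: 30-min compound, 1-h challenge, 1-h detection, room temperature. Technique: TR-FRET with Eu-cAMP and labeled anti-cAMP, 671 nm. Replication: singlicate.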
ATG4B inh: blocks human ATG4B protease cleavage of LC3 substrate; Q9Y4P1; ATG4B cleavage of LC3-PLA2, NBD-HPC fluorescence, 1 h; inhibition, % at 8.33 µM; hit rate 0.51% among 340,000; AID 504462; in the data active = inhibition above about 40%
Target sequence (Q9Y4P1 whole entry, looked up): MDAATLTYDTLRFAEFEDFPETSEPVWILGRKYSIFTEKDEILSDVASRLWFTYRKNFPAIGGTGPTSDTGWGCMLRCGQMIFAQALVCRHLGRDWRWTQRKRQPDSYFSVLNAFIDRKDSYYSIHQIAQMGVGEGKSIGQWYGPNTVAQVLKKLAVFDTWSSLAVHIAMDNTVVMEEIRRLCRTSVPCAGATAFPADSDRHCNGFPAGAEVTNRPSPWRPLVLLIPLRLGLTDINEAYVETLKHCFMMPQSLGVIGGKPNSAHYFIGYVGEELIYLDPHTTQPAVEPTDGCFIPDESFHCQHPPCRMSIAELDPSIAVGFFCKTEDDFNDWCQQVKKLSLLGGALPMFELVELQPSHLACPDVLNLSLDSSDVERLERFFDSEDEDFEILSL
MC4R ag barr: human MC4R agonism via beta-arrestin; hit rate 0.98% among 360,000; activation, % at 8.9 µM; P32245; U2OS MC4R beta-arrestin complementation, luminescence; percent of melanotan II response, DMSO zero;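 active = activation above a per-plate cutoff, the mean activation of sample wells on that plate plus 3 SD, cut at about 8% in these data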
SMARCA2 act conf: SMARCA2 activation, confirmation screen. hit rate 30% among 3,500. AID 652260. shares compounds with SMARCA2 act. activation, % at 9.1 µM. MG213 cells, MMTV-luciferase with dexamethasone, luminescence, overnight; MG213 cells expressing E1A, Rb sequestered; DMSO wells 0%, reference activator 100%;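 active = activation above its plate's cutoff, the mean activation of tested wells plus 3 SD, cut at about 7.9% in these data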
GAL4-VP16 Luc: GAL4-VP16 reporter activation counter-screen; activation, % at 9.1 µM; shares compounds with SMARCA2 act; hit rate 41% among 3,500; HEK293 GAL4-VP16 pG5luc reporter, luciferase luminescence; scaled: DMSO wells 0%, SAHA wells 100%; AID 686939;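 active = activation above the solvent-only control well mean plus 3 SD, averaged across control plates, cut at about 5.2% in these data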
Hits are given with their value; n = inactive; x = not tested or not shown.

SMILES	SMARCA2 act	MPTP inh	MC4R antagonist	ATG4B inh	MC4R ag barr	SMARCA2 act conf	GAL4-VP16 Luc
O=C1NC(c2ccccc2Cl)=N/C1=C/c1ccco1	18.4	n	n	n	n	9.7	8.1
Cc1ccc(S(=O)(=O)NCCC(=O)Nc2ccc(Cl)c(Cl)c2)cc1C	n	n	n	n	n	x	x
CC(=O)C1(C(=O)NC2CCCC2)CC(c2ccccc2C(F)(F)F)=NO1 (stereo unspecified)	n	x	x	x	x	x	x
O=[N+]([O-])c1ccc2[nH]c(O)c(N=Nc3ccc(F)cc3)c2c1	n	n	n	n	n	x	x
CCOC(=O)c1sc(NC(=O)c2ccc3ncsc3c2)nc1C	n	n	n	n	n	x	x
Cc1ccc(C)c(NC(=O)c2cc(-c3cc(C)c(C)cc3O)n[nH]2)c1	11	n	n	n	n	n	5.9
CCOc1ccc(/C=N/n2c(-c3n[nH]c4c3CCC4)n[nH]c2=S)cc1	n	x	x	x	x	x	x
Fc1ccccc1NC(=S)NCc1ccc(Cl)cc1	n	n	n	n	n	x	x
CCOC(=O)C1CCN(C(=O)c2cc3c(ccc4ccccc43)o2)CC1	9.0	n	n	n	n	11.0	7.3
Cc1ccc(OCCC(=O)Nc2ccc(C)c(F)c2)cc1	n	n	n	n	n	x	x
Cc1ccc(SCCNC(=S)Nc2ccccc2)cc1	8.8	n	n	n	n	n	n
COC(=O)/C=C1\C(=O)N(c2nc3ccccc3s2)C(=S)N1c1ccc(F)cc1	8.6	n	n	n	n	n	n
CCOc1ccc(CCNC(=O)COC(=O)c2cc([N+](=O)[O-])ccc2N2CCOCC2)cc1OCC	n	n	n	n	n	x	x
Cc1[nH]c2ccccc2c1CC(=O)Nc1ccc(Nc2cccnc2)c(-c2ccc(OC(F)(F)F)cc2)c1	n	x	x	x	x	x	x
CC(C)=CCNc1ncnc2c1c(C#N)cn2C1OC(CO)C(O)C1O (stereo unspecified)	41	n	n	n	n	59	n
COc1ccc(N)c2c1C(=O)c1ccccc1C2=O	8.3	n	n	n	n	16	n
Cn1ccc(NC(=O)c2ccc(Cl)cc2Cl)n1	8.6	n	n	n	n	n	10
O=C(c1cccc(Br)c1)N1CCN(C(=O)c2cccc(Br)c2)CC1	8.8	n	n	n	n	n	n
CN(CCCOC(=O)c1cc2ccccc2o1)C1CN(Cc2cn(Cc3ccccc3C(F)(F)F)nn2)S(=O)(=O)C1 (stereo unspecified)	n	x	x	x	x	x	x
Cc1cccc(NC(=O)COc2ccc3c(c2)CCC3)n1	9.7	n	n	n	n	n	5.5
C/C(=N\NC(=O)c1cccs1)c1cccnc1	8.4	n	n	n	n	n	n
O=C(NC1CCC1)c1ccc(C#CC2CC2)c[n+]1[O-]	15	x	x	x	x	11	5.2
CN(C)S(=O)(=O)c1cccc(NC(=O)CNc2cccc(S(=O)(=O)N3CCCCC3)c2)c1	n	n	n	x	n	x	x
Cc1ccc2c(c1)C(CS(=O)(=O)NCC(C)C)NC2 (stereo unspecified)	n	x	x	x	x	x	x
Cc1ccc(NC(=O)c2cccc3cccnc23)cc1	8.2	n	n	n	n	20	9.1
SMILES	SMARCA2 act	MPTP inh	MC4R antagonist	ATG4B inh	MC4R ag barr	SMARCA2 act conf	GAL4-VP16 Luc
CCCC(=O)N1CCC[C@]2(CC[C@@H](CCC(C)=O)O2)C1	n	x	x	x	x	x	x
O=C(c1ccc2c3n(nc2c1)-c1ccccc1CO3)N1CCCCC1	n	n	n	n	n	x	x
Cc1ccc(NC(=O)OC2CC3CC2[C@H]2CCCCN2[C@H]3Cc2ccccc2)cc1 (stereo partly specified)	n	x	x	x	x	x	x
CN1CCN(c2ccc(Nc3ccnc4cc(Cl)ccc34)cc2)CC1	16	n	n	n	n	28	n
C#CCN1CCc2onc(-c3ccc(Br)cc3)c2C1=O	n	n	x	x	x	x	x
Cc1ccc(-c2nnc3n2CCCCC3)cc1	n	n	n	n	n	x	x
CC(C)CNC(=O)C1c2ccccc2Oc2ccccc21	14	n	n	n	n	n	n
CCOC(=O)[C@]12CCCCC/C=C\1N(Cc1ccc(OC)cc1)C(=O)[C@H]2CC(=O)NCc1cccc(C(F)(F)F)c1	n	x	x	x	x	x	x
Oc1cccc(/C=N/N=C/c2cccc(O)c2O)c1O	12	n	n	n	n	13	7.4
O=C1C2C3CCC(O3)C2C(=O)N1c1nccs1 (stereo unspecified)	9.5	n	n	n	n	n	n
CC(=O)Nc1cccc(-c2cc(NC=O)c3ncc(-c4ccc(C(C)=O)cc4)n3c2)c1	n	n	n	x	n	x	x
Oc1ccc(-c2csc(-c3cccnc3)n2)c(O)c1	8.2	n	n	n	n	13	12
O=C(Nc1nc2ncccn2c1-c1ccc(F)cc1)c1ccc(F)cc1	n	x	x	x	x	x	x
O=C(COC(=O)CCS(=O)(=O)c1ccccc1)Nc1cc(S(=O)(=O)N2CCCCC2)ccc1Cl	8.8	n	n	n	n	n	n
OCCN1CCCC12CCC(c1ccccc1)CC2 (stereo unspecified)	n	x	x	x	x	x	x
COC(=O)Cc1nnn2c1[C@@H](C)[C@@H](c1ccccc1Br)OC[C@H](C)C2	n	x	x	x	x	x	x
O=C(NC1CCCCN(Cc2cccc(C(F)(F)F)c2)C1=O)c1ccc(F)cc1 (stereo unspecified)	n	x	x	x	x	x	x
Nc1nc(N)c2sc3nc4c(cc3c2n1)CCC4	8.1	n	n	n	n	11	5.1
Cc1cc(Cl)c2oc(C(=O)N3CCN(c4cccc(C)n4)CC3)c(C)c2c1	11	n	n	n	n	n	15
CC(C)N(Cc1ccccc1)S(=O)(=O)c1n[nH]c(C(C)(C)C)n1	n	x	x	x	x	x	x
COCC1CCN(Cc2nc(COc3ccccc3)no2)C1 (stereo unspecified)	8.3	n	n	n	n	n	n
CCn1c(SCC(N)=O)nc2ccccc2c1=O	8.0	n	n	n	n	n	n
CCOC(=O)[C@]12CCCC=C1N(CCCOC)C(=O)[C@@H]2CC(=O)NCc1cccc2ccccc12	n	x	x	x	x	x	x
CC(C)Oc1ccc(C2CC(=O)N(c3cccc(C(=O)O)c3)C2=O)cc1 (stereo unspecified)	9.8	n	n	n	n	n	n
CCCCNC(=O)NS(=O)(=O)c1ccc(NC(=O)CSc2nnc(-c3ccc(Cl)cc3)n2N)cc1	n	x	x	x	x	x	x
SMILES	SMARCA2 act	MPTP inh	MC4R antagonist	ATG4B inh	MC4R ag barr	SMARCA2 act conf	GAL4-VP16 Luc
COC(=O)COc1ccc(-c2ccccc2)cc1C=O	n	n	n	n	n	x	x
CC(C)(C)c1cccc(N/C(=C\C(=O)c2ccccc2)c2ccccc2)c1	n	x	x	x	x	x	x
CC1(C)OC(=O)C2=C(C[C@@H](CCC(F)(F)F)O[C@H]2c2ccc(F)cc2)O1	8.2	n	x	x	x	n	n
COC(=O)[C@@H](C)NC(=O)C(Cc1ccc2c(c1)OCO2)NC(C)=O (stereo partly specified)	n	x	x	x	x	x	x
COc1ccc(-n2nnnc2S(=O)(=O)Cc2ccc(C(=O)O)cc2)cc1	13	n	n	n	n	15	n
Cc1c(C(=O)N2CCCC2)c(S(=O)(=O)Nc2ccccc2)c(C)n1C	14	n	n	n	n	n	n
c1ccc(OCc2nnc3sc(C4COc5ccccc5O4)nn23)cc1 (stereo unspecified)	9.2	n	n	n	n	n	n
Cc1ccnc(NC(=O)c2cccc3ccccc23)c1	11	n	n	n	n	n	n
